Measured values from different studies.
Lines come from different studies, so protocols differ.
Target: Mitogen-activated protein kinase kinase kinase kinase 5 (MAP4K5, Homo sapiens, UniProt Q9Y4K4)

SMILES | effect on | mode | method | cells | tested at | endpoint | value
CCCOc1ccc([C@@H]2[C@@H](C(=O)O)[C@H](c3ccc4c(c3)OCO4)CN2CC(=O)Nc2c(CC)cccc2CC)cc1 | cell-free assay |  | competition with immobilised ligand |  | 1 µM | remaining binding | 95%
CCN1CCN(Cc2ccc(NC(=O)c3ccc(C)c(Oc4ccnc5[nH]ccc45)c3)cc2C(F)(F)F)CC1 | target engagement in cells | inhibitor | chemoproteomics | A-375 | 0.5 µM | inhibition | -0.264%
Cc1sc(C(=O)NC2COC2)cc1-n1cc(NC(=O)Nc2c(F)cccc2Cl)cn1 | enzyme activity | inhibitor |  |  | 10 µM | remaining activity | 98.4%
O=C1Nc2ccc(Cl)cc2C1=Cc1cc(Cl)c(O)c(Cl)c1 | cell-free assay |  |  |  | 0.5 µM | remaining signal | 75.9%
Cc1ccc(C(=O)Nc2ccc(CN3CCN(C)CC3)c(C(F)(F)F)c2)cc1C#Cc1cnc2cccnn12 | enzyme activity | inhibitor |  |  | 23.5 nM | remaining activity | 69%
Cc1cc(C)c(-n2ccn3nc(-c4cccnc4)cc23)cc1NC(=O)c1cc(C#N)cc(S(F)(F)(F)(F)F)c1 | cell-free assay |  | competition with immobilised ligand |  | 0.1 µM | remaining binding | 83.4%
COc1cc(/C=C/C(=O)CC(=O)/C=C/c2ccc(O)c(OC)c2)ccc1O | enzyme activity | inhibitor |  |  | 1 µM | activity vs control | 87%
CS(=O)(=O)c1cc(C2(NC(=O)c3cncc4c3cnn4-c3ccc(F)cc3)CC2)ccn1 | cell-free assay |  | competition with immobilised ligand |  | 1 µM | remaining binding | 98%
CC(C)(C)c1nc2c(s1)c1nc(N)ncc1c1ccc(NS(=O)(=O)c3c(F)cccc3F)c(F)c12 | enzyme activity | inhibitor | radiometric |  | 1 µM | remaining activity | 87%
N#CCCc1ccc2c(c1)-c1[nH]c3ccc([N+](=O)[O-])cc3c1CC(=O)N2 | cell-free assay |  |  |  | 0.5 µM | remaining signal | 7.61%
CNC(=O)c1cc2c(Oc3ccc(NC(=O)C4(C(=O)Nc5ccc(F)cc5)CC4)cc3)ccnc2cc1OC | enzyme activity | inhibitor | radiometric |  | 1 µM | inhibition | 89%
COc1cc2ncnc(Nc3ccc(Oc4ccccc4)c(C)c3C)c2cc1OC | enzyme activity | inhibitor |  |  | 1 µM | inhibition | -2%
Cc1ccc(NC(=O)c2ccc(CN3CCN(C)CC3)cc2)cc1Nc1nc(-c2cccnc2)cs1 | cell-free assay |  |  |  | 0.5 µM | remaining signal | 97%
CO[C@@H](C)c1c(Nc2ccc([C@H](N(C)C(=O)C3CCS(=O)(=O)CC3)C(F)(F)F)cc2)cnc2cc(Cl)nn12 | cell-free assay |  | competition with immobilised ligand |  | 1 µM | remaining binding | 88%
COc1cc(Nc2cnc(C#N)c(O[C@H](C)CN(C)C)n2)ncc1-c1cnn(C)c1 | enzyme activity | inhibitor | radiometric |  | 1 µM | remaining activity | 46%
Cc1nc(N2CC[C@@H](O)C2)ncc1-c1cc(C(F)(F)F)cc2[nH]ncc12 | binding |  | competition with immobilised ligand |  | 1 µM | remaining binding | 75%
CN(C)c1nccc(-c2cnc3ncccn23)n1 | binding |  |  |  | 1 µM | remaining binding | 100%
Cc1cc(NC(=O)c2cccc(S(F)(F)(F)(F)F)c2)cc(-n2ccn3nc(-c4cccnc4)cc23)c1 | cell-free assay |  | competition with immobilised ligand |  | 1 µM | remaining binding | 100%
FC(F)(F)Oc1cccc(-c2cnc3ccc(-c4ccncc4)nn23)c1 | enzyme activity | inhibitor | radiometric |  | 5 µM | activity vs control | 74%
